This note sets out measurements from ChEMBL document CHEMBL4400551, “Discovery and lead optimisation of a potent, selective and orally bioavailable RARβ agonist for the potential treatment of nerve injury” (Bioorg Med Chem Lett, 2019).

pEC50: −log10 of the molar value. The source made the active and inactive calls. No cut-off for these calls is given here.

The species named for one data set is Mus musculus. In words: Selectivity ratio of EC50 for GAL4-fused mouse RARalpha LBD expressed in COS-7 cells to EC50 for GAL4-fused mouse RARbeta-LBD expressed in COS-7 cells. It is filed as cell-based.
Data set [1] can be described thus: Fraction absorbed in Sprague-Dawley rat at 1 to 10 mg/kg, po by LC-MS/MS analysis. The data set is classed as ADME, organism-based. The settings on record: in vivo, read-out: Fabs. In outline:
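Rats: oral doses of 1, 3 and 10 mg/kg in 8% ethanol/92% PEG-400; iv reference 0.5 mg/kg in 4% DMSO, 38% PEG-400, 58% (0.9%) NaCl. Fraction absorbed is the mean over the three oral doses relative to the iv dose.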

For another data set, the system named is HepG2. In words: Cytotoxicity against human HepG2 cells at 50 uM. The data set is classed as cell-based. The settings on record: hepg2, 50 µM. In outline:
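HepG2 cell toxicity assay; highest concentration tested 50 μM.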

Data set [2] addresses Voltage-gated inwardly rectifying potassium channel KCNH2 (Homo sapiens, UniProt Q12809). In words: Displacement of [3H]astemizole from human ERG at 10 uM. In outline: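 HERG channel binding assay at 10 μM.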
The nature of data set [3]: Genotoxicity in Salmonella typhimurium TA98 at 100 uM by Ames test. The settings on record: salmonella enterica subsp. enterica serovar typhimurium. It is filed as toxicity. In short, it runs like this: (§1)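 Ames test in three bacterial strains.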
In general terms: In the Ames test, an excess of revertant colonies over the control signals mutagenicity.

In data set [4] the test system is Rattus norvegicus. In words: Neuroprotective activity in avulsed rat model assessed as reduction in latency for time taken to sense and remove the tape from the paw of the lesioned forelimbs at 3 mg/kg, po administered every other day for 4 weeks. The data set is classed as functional, organism-based. In outline:
(§2)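 Rats with avulsion injury given 3 mg/kg orally three times a week, every other day; sensory and locomotor function assessed. Mean of n = 8; two-way repeated-measures ANOVA with Tukey's post-hoc test.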

For another data set, the system named is CHO-MG. In words: Agonist activity at RARbeta in CHO-MG cells assessed as increase in neurite length after 24 hrs by immunostaining based assay. The settings on record: Cricetulus griseus. The data set is classed as cell-based. In outline:
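Cerebellar neurons cultured on a CHO-MAG cell monolayer; 24 hr exposure to vehicle or agonist at 1×10^-8 – 1×10^-6 M. Neurite outgrowth read by immunostaining and neurite length quantification; means of 3 independent experiments; Student's t-test, vehicle versus highest dose.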

Data set [5] can be described thus: Drug uptake in Sprague-Dawley rat brain at 1 to 10 mg/kg, po measured after 8 hrs by LC-MS/MS analysis. The data set is classed as ADME, organism-based. The settings on record: in vivo. In outline: (§3)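 Oral dosing to rats; brain tissue and plasma levels compared 8 h after dosing.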
Data set [6] is described as follows: Drug uptake in Sprague-Dawley rat plasma at 1 to 10 mg/kg, po measured after 8 hrs by LC-MS/MS analysis. The data set is classed as ADME, organism-based. The settings on record: in vivo. In short, it runs like this: as §3
Data set [7] can be described thus: Genotoxicity in Salmonella typhimurium TA100 at 100 uM by Ames test. The data set is classed as toxicity. The settings on record: salmonella enterica subsp. enterica serovar typhimurium. In short, it runs like this: as §1
The nature of data set [8]: Genotoxicity in Salmonella typhimurium TA1535 at 100 uM by Ames test. It is filed as toxicity. The settings on record: salmonella enterica subsp. enterica serovar typhimurium. In short, it runs like this: as §1
Data set [9] concerns Salmonella typhimurium. In words: Toxicity in Salmonella typhimurium TA100 at 100 uM. It is filed as organism-based. The settings on record: salmonella enterica subsp. enterica serovar typhimurium. In outline:
(§4)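 Bacterial cytotoxicity testing up to 100 μM.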

Data set [10] concerns Salmonella typhimurium. In words: Toxicity in Salmonella typhimurium TA1535 at 100 uM. The data set is classed as organism-based. The settings on record: salmonella enterica subsp. enterica serovar typhimurium. In short, it runs like this: as §4
Data set [11] deals with Salmonella typhimurium. In words: Toxicity in Salmonella typhimurium TA98 at 100 uM. The data set is classed as organism-based. The settings on record: salmonella enterica subsp. enterica serovar typhimurium. In outline:
as §4

The test system of data set [12] is CHO-K1. In words: Genotoxicity in CHOK1 cells in presence of S9 fraction by micronucleus test. The settings on record: chinese hamster. It is filed as toxicity, cell-based, Cricetulus griseus. In short, it runs like this:
(§5)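 In vitro micronucleus test in CHO-K1 cells, run both with and without S9.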

Data set [13] has as its system CHO-K1. In words: Genotoxicity in CHOK1 cells in absence of S9 fraction by micronucleus test. The data set is classed as toxicity, cell-based, Cricetulus griseus. The settings on record: chinese hamster. In outline: as §5
Data set [14] has as its system Rattus norvegicus. In words: Neuroprotective activity in avulsed rat model assessed as reduction in number of foot slips in a horizontal ladder by injured forelimb at 3 mg/kg, po administered every other day for 4 weeks. It is filed as functional, organism-based. In short, it runs like this: as §2
Data set [15] concerns the target T1, Retinoic acid receptor gamma (Mus musculus, UniProt P18911).
T1 sequence (P18911 whole entry): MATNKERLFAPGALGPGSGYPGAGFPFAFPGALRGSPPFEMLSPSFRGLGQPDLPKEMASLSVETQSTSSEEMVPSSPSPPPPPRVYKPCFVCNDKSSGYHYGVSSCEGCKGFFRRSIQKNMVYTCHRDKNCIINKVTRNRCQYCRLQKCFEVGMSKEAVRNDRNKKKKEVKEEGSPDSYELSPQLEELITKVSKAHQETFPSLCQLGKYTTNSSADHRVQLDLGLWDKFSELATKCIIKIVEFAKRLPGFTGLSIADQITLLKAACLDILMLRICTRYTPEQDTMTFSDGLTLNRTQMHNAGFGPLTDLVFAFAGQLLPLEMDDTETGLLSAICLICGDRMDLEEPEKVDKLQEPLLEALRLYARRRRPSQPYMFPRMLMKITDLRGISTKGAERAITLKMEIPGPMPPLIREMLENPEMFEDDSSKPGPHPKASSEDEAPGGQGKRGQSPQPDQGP
In words: Transactivation of GAL4-fused mouse RARgamma-LBD expressed in COS-7 cells after 24 hrs by bright-Glo reagent based assay. It is filed as cell-based. In short, it runs like this:
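Transactivation assays with mouse RAR α, β and γ ligand binding domains; values usually from three separate experiments, with error about 20% of the mean.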

Chain of Voltage-gated inwardly rectifying potassium channel KCNH2 (Q12809 whole entry): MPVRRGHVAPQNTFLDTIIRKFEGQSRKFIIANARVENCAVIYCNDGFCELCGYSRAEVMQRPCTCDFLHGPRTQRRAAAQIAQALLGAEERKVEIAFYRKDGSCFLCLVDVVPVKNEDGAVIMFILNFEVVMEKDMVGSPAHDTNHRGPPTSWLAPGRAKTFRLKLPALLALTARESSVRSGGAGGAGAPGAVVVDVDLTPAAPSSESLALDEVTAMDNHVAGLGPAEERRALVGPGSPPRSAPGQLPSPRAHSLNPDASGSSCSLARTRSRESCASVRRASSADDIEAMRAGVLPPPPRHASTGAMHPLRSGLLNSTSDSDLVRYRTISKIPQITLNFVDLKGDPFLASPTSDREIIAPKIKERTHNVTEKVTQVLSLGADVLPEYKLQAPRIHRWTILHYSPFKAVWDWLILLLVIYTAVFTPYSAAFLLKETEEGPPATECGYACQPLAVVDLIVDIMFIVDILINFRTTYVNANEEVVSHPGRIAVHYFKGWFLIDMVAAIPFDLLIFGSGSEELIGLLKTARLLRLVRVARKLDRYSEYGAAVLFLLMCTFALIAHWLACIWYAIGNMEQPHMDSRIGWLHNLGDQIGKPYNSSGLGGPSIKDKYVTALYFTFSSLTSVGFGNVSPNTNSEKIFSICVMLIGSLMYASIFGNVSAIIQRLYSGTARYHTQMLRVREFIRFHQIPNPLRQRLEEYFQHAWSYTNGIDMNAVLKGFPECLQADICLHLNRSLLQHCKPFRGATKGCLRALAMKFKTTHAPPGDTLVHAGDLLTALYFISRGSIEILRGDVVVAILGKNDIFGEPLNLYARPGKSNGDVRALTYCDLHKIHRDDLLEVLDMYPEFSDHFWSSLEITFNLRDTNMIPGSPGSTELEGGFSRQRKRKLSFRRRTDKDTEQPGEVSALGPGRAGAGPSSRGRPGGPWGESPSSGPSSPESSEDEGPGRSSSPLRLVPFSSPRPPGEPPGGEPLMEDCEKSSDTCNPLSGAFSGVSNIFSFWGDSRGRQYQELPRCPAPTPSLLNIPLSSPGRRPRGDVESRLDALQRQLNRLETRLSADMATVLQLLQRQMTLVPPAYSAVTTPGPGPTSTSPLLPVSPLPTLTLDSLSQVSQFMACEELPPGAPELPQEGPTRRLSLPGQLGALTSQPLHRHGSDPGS

In the case of `Cc1ccc(C)c2oc(-c3nc(-c4ccc(C(=O)O)cc4)no3)nc12`, the Ratio EC50 in the data set listed under Mus musculus is 10.

`Cc1cc(-c2noc(-c3cc4c(C)ccc(C)c4o3)n2)ccc1C(=O)O`: the Ratio EC50 in the data set filed under Mus musculus came to 6.4.

As for `Cc1ccc(C)c2oc(-c3nc(-c4ccc(C(=O)O)cc4)no3)cc12`, in the data set listed under Mus musculus, the Ratio EC50 is 13. The Fa in data set [1] came to 80%. In addition, the Activity entry was “Non-Toxic” in the data set on HepG2; “Non-Toxic” in data set [3]; “Dose-dependent effect” in the data set with CHO-MG; “Non-Toxic” in [7]; “Non-Toxic” in data set [8]; “Non-Toxic” in the data set with Salmonella typhimurium [9]. The Activity result in the data set on Salmonella typhimurium [10], in the data set with Salmonella typhimurium [11], with CHO-K1 [12] and with CHO-K1 [13] was “Non-Toxic” throughout. For the same molecule, in [2], the “inhibition (INH)” value is “Not Active”. Also, the outcome in the data set with Rattus norvegicus [4] and with Rattus norvegicus [14] was Active. The Drug uptake result in data set [5] and in data set [6] was “Active” throughout.

Usually pEC50 stands for the EC50 on a negative log10 scale, so that one unit is a factor of ten. Low values mean a high EC50, high ones a low EC50. For `CCOc1c(Cl)cc(-c2csc(-c3ccc(C(=O)O)cc3)n2)cc1Cl`, the negative logarithm of the EC50 (pEC50) in data set [15] is 6.80.

The molecule `CCOc1c(Cl)cc(C(=O)Nc2ccc(C(=O)O)cc2)cc1Cl` had a negative-log EC50 (pEC50) in data set [15] of 4.52.

Consider `Cc1cc(C(=O)O)ccc1-c1noc(-c2cc3c(C)ccc(C)c3o2)n1`, for which the Ratio EC50 in the data set filed under Mus musculus turned out to be 13.

In the case of `Cc1ccc(C)c2oc(-c3nc(-c4ccc(C(=O)O)cc4F)no3)cc12`, the Ratio EC50 in the data set listed under Mus musculus was 5.5.

In turn, `CCOc1c(Cl)cc(-c2noc(-c3ccc(C(=O)O)cc3)n2)cc1Cl` had a pEC50 in data set [15] of 8.27.

For `CCCCOCCOc1nc(-c2ccc(C(=O)O)c(F)c2)sc1C`, in the data set filed under Mus musculus, the Ratio EC50 was found to be 5.8.

`CCOc1c(Cl)cc(-c2nnc(-c3ccc(C(=O)O)cc3)o2)cc1Cl`: the pEC50 in [15] was 6.82.

On to `Cc1ccc(C)c2sc(-c3nc(-c4ccc(C(=O)O)cc4)no3)cc12`, for which, in the data set filed under Mus musculus, the Ratio EC50 turned out to be 9.

On to `O=C(O)c1ccc(-c2noc(-c3cc4c(C(F)(F)F)ccc(F)c4o3)n2)cc1`, for which, in the data set listed under Mus musculus, the Ratio EC50 is 7.6.

Consider `CC1(C)CCC(C)(C)c2cc(-c3nc(-c4ccc(C(=O)O)cc4)no3)ccc21`, for which the Ratio EC50 in the data set listed under Mus musculus turned out to be 17.

Regarding `CC(C)(C)c1cc(-c2nc(-c3ccc(C(=O)O)cc3)no2)cc(C(C)(C)C)c1`, in the data set filed under Mus musculus, the Ratio EC50 is 2.8.

`CCOc1c(Cl)cc(-c2cnc(-c3ccc(C(=O)O)cc3)o2)cc1Cl` gave a negative-log EC50 (pEC50) in [15] of 7.35.

Take `Cc1ccc(C)c2oc(-c3nc(-c4ccc(C(=O)O)c(F)c4)no3)cc12`: the Ratio EC50 in the data set listed under Mus musculus was 7.3.
